From PubChem
This is a sample that favours compounds with a hit; in the whole collection about 2.4% have one here.
VIM-2 inhibitor = VIM-2 metallo-beta-lactamase inhibitors, primary screen, biochemical, epi-absorbance readout, Pseudomonas aeruginosa enzyme | 290,000 compounds, 0.89% hits | inhibition, % at 5.6 µM | purified VIM-2, nitrocefin hydrolysis, epi-absorbance fluorescence;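 active = inhibition above the mean of all tested compounds plus 3 SD, cutoff set per screening run, cut at about 7.5% in these data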;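 also: red hydrolysis product quenches plate fluorescence so inhibitors raise well fluorescence; 0% = enzyme with DMSO and 100% = DMSO without enzyme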
IMP-1 inh = IMP-1 metallo-beta-lactamase inhibitors, primary screen, biochemical, epi-absorbance readout, Pseudomonas aeruginosa enzyme; metallo-beta-lactamase IMP-1 (Pseudomonas aeruginosa); purified IMP-1, nitrocefin hydrolysis, epi-absorbance fluorescence; inhibition, % at 5.6 µM; 290,000 compounds, 0.45% hits; AID 1556, 2009;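 active = inhibition above the mean plus 3 SD of all compounds in the same screening run, cut at about 4.5% in these data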;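 also: 0% = IMP-1 with DMSO and 100% = DMSO wells lacking enzyme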
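Material – recombinant IMP-1 enzyme, purified · Amount – IMP-1 0.2 nM before substrate addition · Medium – HEPES buffer pH 7.1 with ZnSO4 and Brij 35 · Timing – 25 °C, 15 min preincubation, 25 min reaction · Measured by – plate fluorescence quenching by hydrolysis product, ex 480/em 530 nm · Read-out – percent enzyme inhibition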
M18AAP inhibitor = PfM18AAP inhibitors, malaria aminopeptidase, primary screen, biochemical, QFRET, recombinant enzyme; M18 aspartyl aminopeptidase (Plasmodium falciparum 3D7); 290,000 compounds, 1.2% hits; H-Glu-NHMec fluorogenic cleavage; inhibition, % at 7.35 µM;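 active = inhibition above the campaign mean inhibition over all tested compounds plus 3 SD, cut at about 28% in these data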;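 also: 0% = plate median of test compound wells and 100% = 2 mM ZnCl2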
HGIII-sPLA2 inh = human group III sPLA2 inhibitors, primary screen, biochemical, QFRET, BODIPY PC-A2 liposome substrate | inhibition, % at 12.2 µM | 370,000 compounds, 0.56% hits | QFRET BODIPY PC-A2 liposome hydrolysis, fluorescence | AID 743126, 2013;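 active = inhibition above mean plus 3 SD of compounds lying within the high and low control bounds, cut at about 19% in these data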;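 also: 0% = median of test compound wells and 100% = no enzyme DMSO wells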
Target sequence (Q9NZ20 whole entry, looked up): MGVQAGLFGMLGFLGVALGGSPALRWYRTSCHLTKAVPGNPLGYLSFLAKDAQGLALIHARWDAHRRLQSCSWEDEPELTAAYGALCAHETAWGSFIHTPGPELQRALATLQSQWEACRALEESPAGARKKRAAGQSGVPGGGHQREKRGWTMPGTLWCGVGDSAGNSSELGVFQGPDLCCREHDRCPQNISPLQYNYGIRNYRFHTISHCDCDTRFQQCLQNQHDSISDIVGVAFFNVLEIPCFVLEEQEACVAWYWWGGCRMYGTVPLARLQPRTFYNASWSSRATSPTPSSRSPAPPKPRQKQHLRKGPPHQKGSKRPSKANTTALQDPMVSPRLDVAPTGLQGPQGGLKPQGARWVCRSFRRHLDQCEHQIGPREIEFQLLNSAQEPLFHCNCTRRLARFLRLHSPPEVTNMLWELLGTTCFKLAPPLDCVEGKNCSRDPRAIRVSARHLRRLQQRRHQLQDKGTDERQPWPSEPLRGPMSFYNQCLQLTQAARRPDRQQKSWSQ
An asterisk follows results filed as active; / = no result shown.

SMILES | VIM-2 inhibitor | IMP-1 inh | M18AAP inhibitor | HGIII-sPLA2 inh
N#Cc1c(NC(=O)C(=O)NCCCN2CCOCC2)sc2c1CCCC2 | 0 | -2 | 4 | 0
Cc1ccc(C(=O)N/C(=C/c2ccco2)C(=O)Nc2cccc(C(=O)O)c2)cc1 | 1 | 0 | 30* | -11
O=C(O)c1cccc(Nc2c3ccccc3nc3ccccc23)c1 | 5 | 1 | 5 | 4
CN(C(=O)[C@@H](C1CC1)[C@@H](O)c1ccc(Cl)cc1)c1ccccc1 | / | / | / | -6
CN(C)c1cc(Nc2ccc(O)cc2)c([N+](=O)[O-])c2nonc12 | 9.1* | -4 | 3 | -6
Cc1cccc(OCc2nnc(SCC(=O)Nc3ncc(C)s3)o2)c1 | -3 | -2 | 31* | -9
Cc1cc(OC(C)CCN2CCC(C(O)(c3ccccc3)c3ccccc3)CC2)ccc1Br (stereo not given) | / | / | / | -7
CC1CCN(c2nnc(-c3cccs3)c3ccccc23)CC1 | -3 | -5 | 1 | 6
O=C(Nc1ccc(Cl)cc1)Nc1ccc(Cl)c(Cl)c1 | / | / | / | 3
CCC(NS(=O)(=O)c1ccc(C)cc1)C(=O)N1CCN(c2ccccn2)CC1 (stereo not given) | -2 | 4.5* | -10 | -4
Cc1cccc(-n2c(SCc3cc(=O)n4ccsc4n3)nc3ccccc32)c1 | -1 | 5.0* | -3 | -4
Cc1ccc(C(=O)Oc2oc(-c3ccccc3)nc2C=Nc2ccc(N(C)C)cc2)cc1 | -3 | -5 | 10 | 14
O=C(Cn1c(=O)c2cccn2c2ccccc21)NCCc1ccc(Cl)cc1 | 3 | 13* | -14 | 4
Cn1cc(C2=C(c3ccc(Cl)cc3Cl)C(=O)NC2=O)c2ccccc21 | 3 | 4.9* | 14 | -2
CCOc1ccc(-c2c(C#N)c(N)nc3c2c(=O)n(C)c(=O)n3C)cc1OC | -2 | 7.6* | 3 | 2
COC(=O)c1sc(NC(=O)c2cc(-c3ccccc3)nc3ccccc23)c(C#N)c1C | 1 | -2 | 45* | -5
COc1cc(C(C)=O)ccc1OCC(=O)NCc1ccccc1CN1CCCC1 | / | / | / | 1
COc1ccc(C(=O)NC(=S)Nc2cccc3cc(O)ccc23)cc1OC | 0 | 4.5* | -3 | -8
CCOC(=O)c1c(NC(=O)c2cccc(N3C(=O)CCC3=O)c2)sc2c1CCN(CC)C2 | 7.9* | -1 | -1 | -8
C=CCC1c2cccc(C(=O)O)c2C(=O)N1c1cccc(C)c1 (stereo not given) | 11* | -6 | 2 | -3
c1ccc2[nH]c(COCc3nc4ccccc4[nH]3)nc2c1 | / | / | / | 3
O=C(COc1ccccc1F)NC1CCN(Cc2ccccc2)CC1 | -2 | -8 | 2 | 6
O=C(Oc1ccccc1F)c1ccc2c(=O)n3c(nc2c1)CCC3 | / | / | / | -3
Cc1cc(OCC(=O)NC2CCN(Cc3ccccc3)CC2)c2c(C)cc(=O)oc2c1 | 9.3* | -5 | -1 | -3
Cc1ccc(OCC(=O)Nc2cccc(O)c2)cc1C | 0 | 0 | 0 | -14
SMILES | VIM-2 inhibitor | IMP-1 inh | M18AAP inhibitor | HGIII-sPLA2 inh
Cc1cc(N=Nc2ccccc2)cc(C)c1NC(=O)C(F)(F)F | / | / | / | 2
S=c1[nH]nc(-c2ccco2)n1/N=C/c1ccccc1Cl | -1 | -5 | 15 | 18
FC(F)(F)c1ccccc1-n1c(-c2ccco2)n[nH]c1=S | 9.9* | -1 | 13 | 4
Cc1cc(C)c2c(n1)sc1c(N3CCCCC3)ncnc12 | 1 | 1 | -3 | -4
O=C(Nc1c(-c2ccc(C(F)(F)F)cc2)nc2ncccn12)C1CC1 | / | / | / | 5
Cc1ccc(Cn2c(N3CCNCC3)nc3c2c(=O)[nH]c(=O)n3C)cc1 | -1 | 27* | 2 | 13
COc1ccc(OCC(O)CNC(=O)c2sccc2Cl)cc1 (stereo not given) | -3 | 38* | -3 | 3
CCn1nc(C(=O)NCc2nnc3ccccn23)c2ccccc2c1=O | / | / | / | 9
O=C(Nc1ccc(Nc2ccccc2)cc1)c1ccc(Cl)cc1 | / | / | / | 1
COc1cccc(-c2c(-c3ccccc3OC)ncn2Cc2cccc(-c3ccccc3)c2)c1 | / | / | / | -15
Cc1ccc(Nc2nc(CSc3n[nH]c(N)n3)cs2)cc1 | -5 | -5 | 29* | -4
Cc1csc2nc3ccccc3c(=O)n12 | 7.8* | 0 | -5 | 1
CC(C)(C)NC(=O)C(=O)NNC(=O)c1cccc(Br)c1 | -3 | -3 | 2 | -6
COc1cc(/C=N/Nc2nc(C)cc(=O)[nH]2)ccc1O | -2 | -1 | 19 | 3
COc1ccc(NC(=O)c2sc3nc(N4CCCC4)c4c(c3c2N)CC(C)(C)OC4)c(OC)c1 | -5 | -1 | 4 | -3
OCCCNc1ncnc2c1ncn2[C@H]1CN(Cc2ccc(-c3ccccc3)cc2)C[C@@H](CO)O1 | / | / | / | -11
CNC(=S)NCc1ccc2[nH]c3c(c2c1)CCCC3 | 1 | -3 | 3 | 5
O=C(NNC(=S)Nc1ccc(F)c(Cl)c1)c1ccccc1Br | -2 | -4 | -11 | 26*
C[n+]1ccccc1/C=C/c1cc(Br)ccc1O | -1 | 16* | 4 | 8
COc1ccccc1N1CCN(C(=O)C(C)CS(=O)(=O)c2ccc3c(c2)NC(=O)CS3)CC1 (stereo not given) | -3 | 11* | -3 | -17
O=C(CSc1ccc2nnc(-c3ccccn3)n2n1)Nc1ccccc1F | 0 | 0 | 3 | -1
Cc1cc(C)nc(SC(C(=O)O)c2ccccc2)n1 (stereo not given) | -1 | -3 | 4 | 14
CCCS(=O)(=O)NC(=O)C1(C)CCCN(C(=O)c2ccc(SC(F)(F)F)cc2)C1 (stereo not given) | / | / | / | -4
CCOc1ccc(OCCCCN(C)C)cc1 | 3 | 35* | -6 | 2
O=C(O)CCN1C(=O)C2CCCCC2C1=O (stereo not given) | -3 | -3 | 7 | -4
C#CCNC(=O)C[C@H]1C[C@@]2(C(=O)OC)C(=C[C@H](C3CCCC3)O[C@@H]2C)N(Cc2ccc(Cl)cc2Cl)C1=O | / | / | / | -7
CC1Sc2ccc(S(=O)(=O)CCC(=O)Nc3ccccn3)cc2NC1=O (stereo not given) | -2 | -1 | 29* | 4
c1ccc(CSc2ccc3nnc(-c4ccccn4)n3n2)cc1 | 11* | -1 | -4 | 1
COc1ccc(-c2ccc(OC)cc2C(=O)O)cc1 | 1 | -2 | -4 | 1
O=C(Nc1nncs1)c1ccc2c(c1)OCO2 | -5 | -1 | 29* | 4
